CaV13 FRET inh: Disruptors of the CACNA1D IQ motif to Ca2+-dependent inactivation inhibitor domain association, primary screening, Förster resonance energy transfer in intact living … | 340,000 compounds, 0.098% hits | HEK cells, CFP/YFP FRET ICDI-IQ, plate reader, 10 min; percent FRET-ratio fall versus neutral wells | inhibition, % at 12.3 µM;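 active means mean replicate inhibition of at least 30% and at least 1% of replicates passing that level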;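 further: 0% = median of the neutral control wells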
ADAM10 inh: inhibitors of human ADAM10; recombinant ADAM10, EDANS/DABCYL FRET peptide cleavage, 3 h; inhibition, % at 7 µM; 370,000 compounds, 0.62% hits;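 active means inhibition above a per-campaign cutoff equal to the mean of compounds falling between control-based bounds plus 3 SD, cut at about 20% in these data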;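 further: 0% = DMSO wells while the 100% control is not disclosed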
ADAM17 inh: ADAM17 inhibition, QFRET primary screen; P78536; inhibition, % at 6.95 µM; AID 720648; recombinant ADAM17, EDANS/DABCYL FRET peptide cleavage; 370,000 compounds, 0.83% hits;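 active means inhibition above the mean of compounds lying between control limits plus 3 SD, set per campaign, cut at about 8.5% in these data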;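 further: 0% = DMSO-only wells as the low control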
Arr AP2 block: blocks beta-arrestin peptide binding to AP2 adaptin; FITC-arrestin peptide / GST-AP2 beads, flow cytometry; AP2 beta2 appendage carries R879A mutation; inhibition, % at 10 µM; 340,000 compounds, 0.31% hits;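 active means inhibition above a set limit, near 3 SD of compounds lacking own fluorescence, cut at about 54% in these data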;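 further: plate controls were DMSO wells for no effect and 5 µM unlabelled arrestin peptide for full effect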
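Assay system: GST-AP2 R879A bound to glutathione beads, E. coli-expressed; Medium: PBS with 0.05% Tween 20 and 0.1% BSA; Also added: fluorescein-tagged arrestin peptide at 50 nM final; Timing: 12 min plus 1 h, RT; Measured by: flow cytometry, FL1 (488/535 nm); Evaluation: percent drop in bead-associated FITC signal.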
FAS TE block: FAS thioesterase (human) inhibition | 360,000 compounds, 0.67% hits | AID 602261 | inhibition, % at 15 µM | recombinant FAS-TE, OMFH fluorogenic substrate, fluorescence endpoint;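 active means compounds whose normalised, plate-corrected inhibition of enzyme fluorescence in the single-dose primary screen is 50% or more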;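 further: 0% = DMSO with enzyme and 100% = substrate without enzyme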
CendR NRP1 mod: alters CendR peptide binding to human NRP-1. O14786. 360,000 compounds, 0.85% hits. inhibition, % at 25 µM. FAM-RPARPAR peptide binding to NRP-1, fluorescence polarization;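 active means inhibition or corrected inhibition above about 18%, plus a signal ratio from 0.5 to 1.5, limit read from the data, passing the limit was not always enough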
Target sequence (O14786 whole entry, looked up): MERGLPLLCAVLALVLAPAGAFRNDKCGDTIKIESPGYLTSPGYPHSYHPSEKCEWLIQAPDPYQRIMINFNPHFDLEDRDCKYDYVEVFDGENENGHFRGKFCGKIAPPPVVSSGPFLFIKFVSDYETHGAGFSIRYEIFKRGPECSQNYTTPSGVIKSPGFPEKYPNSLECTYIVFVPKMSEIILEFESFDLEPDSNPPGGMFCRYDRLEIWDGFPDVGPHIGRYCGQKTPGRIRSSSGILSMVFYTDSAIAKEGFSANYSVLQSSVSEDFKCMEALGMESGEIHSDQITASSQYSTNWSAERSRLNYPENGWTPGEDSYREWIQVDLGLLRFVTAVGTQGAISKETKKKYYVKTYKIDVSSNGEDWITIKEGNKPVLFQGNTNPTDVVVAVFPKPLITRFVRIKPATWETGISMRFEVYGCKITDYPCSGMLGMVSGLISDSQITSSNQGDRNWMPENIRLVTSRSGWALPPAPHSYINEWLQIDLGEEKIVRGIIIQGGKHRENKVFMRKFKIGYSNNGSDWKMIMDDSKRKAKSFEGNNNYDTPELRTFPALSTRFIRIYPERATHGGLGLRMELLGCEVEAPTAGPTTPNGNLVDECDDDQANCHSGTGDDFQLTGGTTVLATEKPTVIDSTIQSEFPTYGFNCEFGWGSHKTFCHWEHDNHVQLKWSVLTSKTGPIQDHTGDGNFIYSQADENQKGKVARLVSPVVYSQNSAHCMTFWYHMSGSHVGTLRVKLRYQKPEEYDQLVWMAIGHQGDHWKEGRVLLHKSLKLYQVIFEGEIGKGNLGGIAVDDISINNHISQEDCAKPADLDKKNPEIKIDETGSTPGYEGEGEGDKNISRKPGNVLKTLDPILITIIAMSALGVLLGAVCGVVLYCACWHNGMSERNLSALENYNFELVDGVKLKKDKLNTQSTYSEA
Arr-AP2 CP1: inhibitors of human beta-arrestin and AP2 interaction. shares compounds with Arr AP2 block. inhibition, % at 10 µM. 1,300 compounds, 2% hits. GST-AP2 beads, FITC arrestin peptide binding, flow cytometry; GST-fused beta2-adaptin appendage, R879A mutant;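 active means inhibition above a set limit, roughly 3 SD of non-fluorescent compound noise, cut at about 38% in these data; inactive means inhibition at or below that limit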;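 further: loss of bead fluorescence from 50 nM FITC arrestin peptide bound to appendage; 0% = negative control wells and 100% = excess unlabelled arrestin peptide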
GST GSH counter: counter-screen for beta-arrestin AP2 inhibitors: GST-GSH bead binding; shares compounds with Arr AP2 block; GST-fluorescein binding to GSH beads, fluorescence; inhibition, % at 10 µM; 1,300 compounds, 2% hits; AID 588338;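 active means inhibition above 50%, about 3 SD of the inhibition seen with non-fluorescent compounds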;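 further: fluorescein maleimide labelled GST captured on 4 micron glutathione beads; higher means more loss of bead fluorescence from quenching or blocked binding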
* = called active by the depositor; i = inactive; . = no result given. Compounds with a hit are over-represented: about 2.9% of the library has one in this group of screens.

SMILES	CaV13 FRET inh	ADAM10 inh	ADAM17 inh	Arr AP2 block	FAS TE block	CendR NRP1 mod	Arr-AP2 CP1	GST GSH counter
Cc1cccc(C)c1N1C(=O)CC(Sc2ccccc2N)C1=O (stereo not given)	-6	-6	4	.	-4	-2	.	.
COc1ccccc1NS(=O)(=O)c1ccc(C(=O)NCC2(N(C)C)CCCCC2)cc1	-5	0	-1	-5	-1	11	.	.
CCCOc1ccc(F)cc1-c1cc(C(=O)NCc2cccc(Cl)c2)[nH]n1	-10	11	7	.	27	0	.	.
CCOc1cc(/C=C/c2ccc3cccc([N+](=O)[O-])c3n2)ccc1OCC(=O)N(C)C	-7	2	-2	-20	8	0	.	.
COc1ccc(NC(=O)CCC(=O)NCCO)cc1	-2	0	0	3	-1	-8	.	.
Cn1nc(C(=O)Nc2ccccc2)c2c1-c1ccccc1S(=O)(=O)C2	-7	-10	2	58*	6	-6	5	-8
COC(=O)CCCn1cc(CN2CC(N3CCN(C4CCN(C)CC4)CC3)CS2(=O)=O)nn1 (stereo not given)	-7	-10	-4	.	-9	6	.	.
COc1ccc(CN(C)CC(=O)Nc2cc3oc4ccccc4c3cc2OC)c(OC)c1	-3	-4	4	6	26	-6	-3	2
Cc1ccn2c(NC(=O)C(C)(C)Oc3ccc(Cl)cc3)c(-c3cccs3)nc2c1	-18	-53	-13	60*	15	5	-6	4
CCNS(=O)(=O)c1ccc(NC(=O)Cn2nc(C(F)(F)F)cc2C)cc1	-5	13	4	62*	-4	17	7	5
CN(C)C1(CNC(=O)c2cccc(S(=O)(=O)Nc3ccc(Br)cc3)c2)CCCCC1	-6	5	-1	-7	-4	2	0	2
Cc1cc2cc(CN(CCCN3CCOCC3)C(=O)NC3CCCCC3)c(=O)[nH]c2cc1C	-9	-58	-21	-1	-1	-14	-4	-2
COCC(=O)N1C[C@@H](C)[C@@H](OC)CN(C)C(=O)c2ccc(NC(=O)c3cnccn3)cc2OC[C@H]1C	-5	-14	-6	.	.	-12	.	.
Cc1ccccc1CN1CCC(N2CCC(C(=O)NCC3CCCO3)CC2)CC1 (stereo not given)	.	-6	-1	65*	-9	-6	-2	-5
CCN(C[C@H]1N[C@@](C)(C(=O)OC)[C@H]2C(=O)N(Cc3ccccc3)C(=O)[C@@H]12)C(=O)c1ccccc1	.	-10	-2	57*	-15	-8	2	-4
COc1ccc(F)cc1CN1CCN(C(=O)CCC(=O)Nc2nnc(CC(C)C)s2)CC1	-7	-2	-2	54*	-4	4	8	-5
Cc1cccc2cc(CN(CCN3CCCC3)C(=O)NC3CCCCC3)c(=O)[nH]c12	-6	-9	-9	13	-4	3	1	-9
COc1ccc(Cl)cc1NS(=O)(=O)c1cccc(C(=O)NCC2(N(C)C)CCCCC2)c1	-6	-4	-2	39	-5	10	4	-2
CN1c2ccc(-c3cccc(F)c3)cc2[C@H]2[C@H](CCN2S(=O)(=O)c2cccc(F)c2)[C@H]1CO	.	-18	-6	.	.	.	.	.
O=C(Cc1ccc(NC(=O)C2CCN(C(=O)C3CCC3)CC2)cc1)Nc1cccc(C(=O)N2CCCCC2)c1	-7	-12	-2	60*	-8	-8	5	-12
CC(c1cc(F)ccc1O)c1c[nH]c2ccccc12 (stereo not given)	.	2	1	.	.	.	.	.
CCOC(=O)C1CCN(c2cc3c(cc2NC(=O)c2ccccc2)n(C)c(=O)n3C)CC1	-6	-39	-10	11	4	-6	18	-2
Cc1c(N(C(=O)Nc2ccccc2)C2=NCC(C)S2)c(=O)n(-c2ccccc2)n1C (stereo not given)	-5	-1	-6	98*	1	-5	-3	-1
CN(C)C(=O)c1cc(C(=O)c2ccc(C(F)(F)F)cc2F)c[nH]1	-3	-3	0	62*	-2	-3	-18	1
COc1ccc(NS(=O)(=O)c2ccc(C(=O)N3CCN(c4ccc(F)cc4)CC3)cc2)cc1	-6	3	0	5	16	2	.	.
SMILES	CaV13 FRET inh	ADAM10 inh	ADAM17 inh	Arr AP2 block	FAS TE block	CendR NRP1 mod	Arr-AP2 CP1	GST GSH counter
O=C(/C=C1\OCc2ccccc21)c1ccccc1	-10	3	4	.	.	8	.	.
Cc1cc(NC(=O)COC(=O)C2CSC3(C)CCC(=O)N23)ccc1Br (stereo not given)	-5	-11	-1	-8	3	10	-9	5
Cc1ccc(S(=O)(=O)N2C[C@H]3C(=O)C[C@@H](c4ccccc4)N(S(=O)(=O)c4ccc(C)cc4)[C@H]3C[C@H]2c2ccccc2)cc1	-7	-6	0	.	42	-4	.	.
Cc1ccc(NC2=C(Cl)C(=O)OC2OC(=O)c2ccccc2)c(C)c1 (stereo not given)	-1	13	4	-24	38	4	.	.
Clc1ccccc1CNc1ncnc2nc[nH]c12	-7	-8	-5	-13	-13	3	.	.
COc1cccc(OCC(O)CN2C(C)CCCC2C)c1 (stereo not given)	.	3	-1	0	-4	-3	.	.
COC(=O)C[C@H]1CC[C@@H]2[C@H](COc3ccc(NC(=O)c4cccc(Cl)c4)cc3C(=O)N2C)O1	.	0	-3	.	.	.	.	.
COc1ccc(-c2cccc(C3CC=CC4C3C(=O)N(Cc3ccccc3)C4c3ccc(C(F)(F)F)cc3)c2)cc1 (stereo not given)	-2	-7	0	0	34	3	.	.
Cc1cc(OCC(O)CN2C(C)CCCC2C)ccc1C(C)C (stereo not given)	-5	-3	2	54*	-5	0	1	-3
Cc1cccc(C)c1NC(=S)Nc1ccc(F)cc1	6	-3	-1	57*	-4	1	3	-4
Cc1cc(NC(=O)c2cc(-c3ccc(C)s3)nc3ccccc23)no1	-8	-380	-92	103*	9	-12	22	38
COc1ccc(-c2n[nH]c(=S)n2Cc2ccccc2)cc1	-20	3	1	56*	-1	2	-22	-7
CN(CC(=O)NCCc1ccc(S(N)(=O)=O)cc1)S(=O)(=O)c1cccc2nsnc12	-2	-4	-5	80*	-4	7	-1	-10
CC(C)CCNC(=O)CCC(=O)NNc1nc2ccccc2c2nc(-c3ccccc3)nn12	-4	-12	-4	63*	0	-3	-2	3
CCN(C(=O)COC(=O)c1cc([N+](=O)[O-])ccc1N1CCOCC1)C1CCS(=O)(=O)C1 (stereo not given)	-6	-9	-8	4	4	2	.	.
COc1cc(OC)c(NC(=O)CC(C)=O)cc1Cl	-5	4	0	4	-10	-6	-6	-1
CCOc1ccc(-n2cc(C(=O)N3CCC(C)CC3)c3cc(OC)c(OC)cc3c2=O)cc1	-5	-9	-4	56*	-1	-5	-15	-14
